Measurements taken from PubChem BioAssay AID871 (The Scripps Research Institute Molecular Screening Center, 2007).
The whole screen tested about 190,000 compounds, of which about 1,800 (0.95%) were called active. Shown is part of a subset that was picked to be rich in actives. A number with no mark means an inactive call.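 Rule for the calls: active = activation above the screen-wide mean of compound activation plus 3 SD (cut at about 130% in these data); inactive = the rest.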

assay: IL-6 driven STAT3 reporter potentiators, primary screen, U3A cells, luciferase, luminescence, MLSCN library (AID 871); settings: IL-6 STAT3-luciferase reporter, at 5.6 µM, hits give high values, 100% = signal with IL-6 EC80 alone;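 note: 0% = background luminescence of wells with medium and substrate only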
How it was run: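 Material: STAT3-luciferase reporter U3A cells; Probe or stimulus: IL-6 (33 ng/mL); Incubation: compound pre-incubation 1 h before IL-6, then 6 h stimulation at 37 °C; Technique: luminescence from STAT3-driven luciferase reporter; Evaluation: % activation versus median of IL-6-stimulated wells; Controls: IL-6-only high control.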

Structure (SMILES)	activation (% of control)
Fc1ccc2nc(-c3ccccc3)nc(SCc3nnc(-c4ccccc4)o3)c2c1	141% (active)
Cc1cc(C2=NNC(=Nc3ccc(S(=O)(=O)N4CCOCC4)cc3)SC2)c(C)n1CC1CCCO1 (configuration not stated)	102%
CCOC(=O)C1CCN(C(=O)c2oc3ccc(S(=O)(=O)N4CCCCCC4)cc3c2C)CC1	89.9%
CC(C(=O)N=Nc1c(O)n(C)c2ccc(Br)cc12)n1cnc2ccccc2c1=O (configuration not stated)	121%
COc1cc(NC(=O)COc2ccccc2Cl)ccc1NC(=O)C(C)C	84.8%
COc1cccc(NC(=O)c2ccc3c(SCC(=O)O)c4c(nc3c2)CCCC4)c1	106%
Cc1cc(=O)n2[nH]c(-c3sccc3-n3c(C)ccc3C)cc2n1	118%
O=C(N/N=C/c1ccccn1)c1ccc(S(=O)(=O)N2CCCCCC2)cc1	104%
COCC(=O)Nc1cc(C(=O)OC)cc(C(=O)OC)c1	97.7%
Cn1c(=NC(=O)c2cnccn2)sc2ccccc21	83.8%
CN1C(=O)/C(=C\c2cc(Br)cs2)c2ccccc21	178% (active)
Cn1c(=O)c2cc(S(=O)(=O)NCCC(=O)Nc3ccc(F)cc3F)ccc2n(C)c1=O	109%
COCCN(C(=O)c1ccccc1F)c1c(N)n(Cc2ccccc2)c(=O)[nH]c1=O	89.7%
O=C(C1=C(O)C(=O)N(Cc2ccccc2)C1c1cccnc1)c1ccco1 (configuration not stated)	100%
Cc1ccccc1CC1(CO)CCCN(Cc2ccc3c(c2)OCCO3)C1 (configuration not stated)	93.5%
O=C1c2ccccc2NC(c2ccccc2O)N1NS(=O)(=O)c1ccccc1 (configuration not stated)	101%
Cc1ccc(OCc2n[nH]c(=S)n2-c2ccccc2)cc1	105%
CC(=O)NCCC(=O)Nc1cc(S(=O)(=O)N2CCOCC2)ccc1N1CCOCC1	105%
COc1cccc(/C=C(/CC(=O)Nc2ccc(N3CCOCC3)cc2)c2nc3ccccc3s2)c1	143% (active)
CCn1c(NC(=O)c2nn(C)cc2Br)nc2ccccc21	96.8%
Cc1ccc(/C=N/NC(=O)COc2ccccc2-c2ccccc2)cc1	148% (active)
COc1ccc(/C=N/Nc2ncnc3sc4c(c23)CCCC4)cc1O	147% (active)
S=c1[nH]nc(-c2cccs2)n1/N=C/c1cccs1	109%
COc1ccccc1N1CCN(C(=O)CSc2nnc(-c3ccoc3C)o2)CC1	93.7%

Structure (SMILES)	activation (% of control)
CC(=O)Nc1ccc(S(=O)(=O)N2CCN(c3ccc([N+](=O)[O-])c(NCCN4CCOCC4)c3)CC2)cc1	104%
Oc1c(C=Nc2cccc3nsnc23)ccc2ccccc12	144% (active)
COC(=O)C(C)N=Cc1ccccc1 (configuration not stated)	102%
Oc1oc(-c2ccccc2Br)nc1/C=N/c1ccccn1	107%
COc1ccccc1CC(=O)Nc1ccc([N+](=O)[O-])cc1OC	99.8%
Cc1ccc(S(=O)(=O)c2ccc(Cl)cc2)cc1S(=O)(=O)NC(C(=O)O)C(C)C (configuration not stated)	102%
Cc1sc2nc(CC(N)=O)[nH]c(=O)c2c1-c1ccccc1	96.5%
Cc1cc2oc(C(=O)Nc3c(C)n(C)n(-c4ccccc4)c3=O)c(C)c2cc1Cl	96.5%
COC(=O)c1[nH]c2ccc(Br)cc2c1NC(=O)Oc1ccccc1	102%
Cc1ccc(C2=NN(C)c3nc4ccccc4n3C2)cc1	170% (active)
Cc1cccc(N=Nc2c(C)[nH]n(-c3ccccc3)c2=O)c1	122%
Cc1cc(Cl)ccc1NC(=S)NCCCN1CCCC1=O	98.6%
Cc1cccc(C(=O)Nc2nnc(Cc3c[nH]c4ccccc34)s2)c1	157% (active)
O=C(CSc1ccccn1)Nc1nc2c(ccc3ccccc32)s1	103%
Cc1ccc(-c2cc(C(=O)N3CCc4ccccc4C3)no2)cc1	98.3%
CCNCc1cc2cc(C)ccc2[nH]c1=O	139% (active)
Cc1nc2ccccc2cc1OCc1ccc(F)cc1	44.1%
CCOc1cc(NC(=S)NCCCN(C)C)c(OCC)cc1NC(=O)C1CC1	99.1%
COc1ccc(-c2cc(C(=O)NCc3ccco3)no2)cc1OC	101%
O=C(CN1CCc2ccccc21)NC(c1ccccc1)c1ccccc1	103%
Cc1cc(NC(=O)CSc2nc3cc(Cl)ccc3c(=O)n2Cc2ccco2)no1	103%
CCOc1cc(N2CCOCC2)c(OCC)cc1NC(=O)c1cc(C)nc2ccccc12	93.6%
O=C(O/N=C(/c1ccccc1)c1ccncc1)c1ccccc1[N+](=O)[O-]	113%
